Laboratory results: ChEMBL document CHEMBL1131449, “4-(trans-4-Methylcyclohexyl)-4-oxobutyric acid (JTT-608). A new class of antidiabetic agent” (1998)
Activity calls are given as the source filed them. The calls are words filed in the database; no cut-off is given here.

How the values were obtained:
Rattus norvegicus [1] = experiment: Percent decrease of hyperglycemia at 30 min after glucose loading(1 g/kg ip) relative to vehicle control in rats at dose 100 mg/kg po; assay type: functional, organism-based; design: dose 100 mg/kg
Method in brief: (§1)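 Normal rats, groups of four to six, fasted 16 h. Glucose given 1 g/kg ip, with oral vehicle or compound. Tail-vein blood glucose measured by the hexokinase method. Value is % reduction of hyperglycemia 30 min after the glucose load versus vehicle control. Dunnett's two-tailed test used.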

Rattus norvegicus [2] = experiment: Percent decrease of hyperglycemia at 30 min after glucose loading(1 g/kg ip) relative to vehicle control in rats at dose 30 mg/kg po; assay type: functional, organism-based; design: dose 30 mg/kg; method in brief: as §1
Rattus norvegicus [3] = experiment: Percent decrease of hyperglycemia at 30 min after glucose loading(1 g/kg ip) relative to vehicle control in rats at dose 100 mg/kg po.; assay type: functional; design: scale not given: the % may be the effect or the level left; method in brief: as §1
Rattus norvegicus [4] = experiment: Hypoglycemic activity in fasting rats at a dose of 30 mg/kg po; assay type: functional, organism-based; design: dose 30 mg/kg
Method in brief: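 Normal rats, groups of four or five, fasted 16 h, then given vehicle or compound by mouth. Tail-vein blood sampled over 4 h for glucose (hexokinase method) and insulin (two-antibody radioimmunoassay). Comparison to vehicle control by Dunnett's two-tailed test.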

Rattus norvegicus [5] = experiment: Percent decrease of hyperglycemia at 30 min after glucose loading(1 g/kg ip) relative to vehicle control in rats at dose 10 mg/kg po; assay type: functional, organism-based; design: dose 10 mg/kg; method in brief: as §1
Rattus norvegicus [6] = experiment: Percent decrease of hyperglycemia at 30 min after glucose loading(1 g/kg ip) relative to vehicle control in rats at dose 30 mg/kg po.; assay type: functional; design: scale not given: the % may be the effect or the level left; method in brief: as §1
Rattus norvegicus [7] = experiment: Percent decrease of hyperglycemia at 30 min after glucose loading(1 g/kg ip) relative to vehicle control in rats at dose 10 mg/kg po.; assay type: functional; design: scale not given: the % may be the effect or the level left; method in brief: as §1
Rattus norvegicus [8] = experiment: Percent decrease of hyperglycemia at 30 min after glucose loading(1 g/kg ip) relative to vehicle control in rats at dose 1 mg/kg po; assay type: functional, organism-based; design: dose 1 mg/kg; method in brief: as §1
Rattus norvegicus [9] = experiment: Percent decrease of hyperglycemia at 30 min after glucose loading(1 g/kg ip) relative to vehicle control in rats at dose 3 mg/kg po.; assay type: functional; design: scale not given: the % may be the effect or the level left; method in brief: as §1

## C[C@H]1CC[C@H](C(=O)OCC(=O)O)CC1
Rattus norvegicus [1]
  Effect: inactive

## C[C@H]1CC[C@H]([S+]([O-])CCC(=O)O)CC1 (some centres undefined)
Rattus norvegicus [1]
  Effect: inactive

## CC1CCCC(C(=O)CCC(=O)O)C1 (centres undefined)
Rattus norvegicus [2]
  Effect: inactive
Rattus norvegicus [3]
  Effect: 37%

## CC1(C)CCC(C(=O)CCC(=O)O)CC1
Rattus norvegicus [2]
  Effect: inactive
Rattus norvegicus [3]
  Effect: 34%

## O=C(O)CCC(=O)C1CCCCC1
Rattus norvegicus [4]
  Effect: inactive
Rattus norvegicus [5]
  Effect: inactive
Rattus norvegicus [6]
  Effect: 27%
Rattus norvegicus [3]
  Effect: 26%

## C[C@H]1CC[C@H](CCCC(=O)O)CC1
Rattus norvegicus [1]
  Effect: inactive

## O=C(O)CCC(=O)C1CCCC1
Rattus norvegicus [1]
  Effect: inactive

## CCC[C@H]1CC[C@H](C(=O)CCC(=O)O)CC1
Rattus norvegicus [1]
  Effect: inactive

## CC1CCCCC1C(=O)CCC(=O)O (centres undefined)
Rattus norvegicus [1]
  Effect: inactive

## O=C(O)CCC(=O)C1CCCCCC1
Rattus norvegicus [1]
  Effect: inactive

## C[C@H]1CC[C@H](C(=O)CCCC(=O)O)CC1
Rattus norvegicus [1]
  Effect: inactive

## C[C@H]1CC[C@H](C(=O)CCC(N)=O)CC1
Rattus norvegicus [4]
  Effect: inactive
Rattus norvegicus [5]
  Effect: inactive
Rattus norvegicus [6]
  Effect: 27%
Rattus norvegicus [3]
  Effect: 47%

## CC(=O)CCC(=O)[C@H]1CC[C@H](C)CC1
Rattus norvegicus [4]
  Effect: inactive
Rattus norvegicus [5]
  Effect: inactive
Rattus norvegicus [6]
  Effect: 30%
Rattus norvegicus [3]
  Effect: 31%

## C[C@H]1CC[C@@H](C(=O)CCC(=O)O)CC1
Rattus norvegicus [4]
  Effect: inactive
Rattus norvegicus [5]
  Effect: inactive
Rattus norvegicus [6]
  Effect: 32%
Rattus norvegicus [3]
  Effect: 44%

## CC[C@H]1CC[C@H](C(=O)CCC(=O)O)CC1
Rattus norvegicus [1]
  Effect: inactive

## C[C@H]1CC[C@H](S(=O)(=O)CCC(=O)O)CC1
Rattus norvegicus [1]
  Effect: inactive

## C[C@H]1CC[C@H](C(=O)CCC(=O)O)CC1
Rattus norvegicus [7]
  Effect: 32%
Rattus norvegicus [4]
  Effect: inactive
Rattus norvegicus [8]
  Effect: inactive
Rattus norvegicus [9]
  Effect: 24%
Rattus norvegicus [6]
  Effect: 41%
Rattus norvegicus [3]
  Effect: 65%

## C[C@H]1CC[C@H](C(=O)NCC(=O)O)CC1
Rattus norvegicus [1]
  Effect: inactive

## CC1(C(=O)CCC(=O)O)CCCCC1
Rattus norvegicus [2]
  Effect: inactive
Rattus norvegicus [3]
  Effect: 28%
